Compound activity: PubChem, Broad Institute
Shown are actives, neighbours in structure and some others; about 3.5% of the full set was active somewhere.
PGC1a acetyl inh: lowers PGC1a acetylation signal in U2OS cells; inhibition, % at 15.6 µM; AlphaScreen anti-acetyl-lysine; with virally co-expressed GCN5 acetyltransferase; hit rate 0.17% among 350,000; AID 651687;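 active = every replicate shows inhibition of at least 40%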;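 also: 0% = neutral control wells and 100% = positive control wells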
FN deposit inh: fibronectin deposition inhibition; hit rate 0.086% among 350,000; AH1F fibroblasts, Alexa488-fibronectin deposition fluorescence, overnight; AID 743247; inhibition, % at 12.6 µM;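 active = mean inhibition across replicates of 30% or more, regardless of how many single replicates reach that level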;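 also: positive control wells lacked labelled fibronectin entirely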
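Assay system: AH1F fibroblast monolayer, labelled fibronectin deposition. Amount: 10000 cells per well. Also added: labelled fibronectin 24 nM. Compound: single-point pinned compound. Incubation: cell attachment 1 h, compound and FN exposure overnight. Detection: fluorescence after three HBSS washes, excitation 485 nm, emission 525 nm. Read-out: inhibition of fibronectin deposition signal.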
DENV2 CPE rescue: inhibitors of DENV2 cytopathic effect; DENV2-infected cells, cytopathic effect rescue, plate reader; CPE inhibition, % at 9.99 µM; hit rate 1.7% among 350,000; in the data active = CPE inhibition above about 20%, passing the limit was not always enough; tested in BHK-21 cells;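 also: 0% = median of neutral control wells and 100% = median of positive control wells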
PglD DTNB: inhibitors of Campylobacter jejuni PglD acetyltransferase | purified PglD enzyme, DTNB colorimetric CoA detection | inhibition, % at 12.5 µM | hit rate 0.098% among 360,000 | AID 602405; in the data active = inhibition above about 16%, passing the limit was not always enough
rRNA inh HTS: inhibitors of bacterial rRNA selective over humanized ribosomes. GFP signal change (wild-type ribosome), % (no concentration beside the values). AID 720706. E. coli WT GFP vs humanized-ribosome RFP mutants, fluorescence, 24 h; active compounds read low; DMSO median 0, no signal -100. hit rate 1.6% among 350,000;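 active = significant combined selectivity score with lowered wild-type GFP, culture density cut under 30%, mutant RFP and density less affected; inactive = any of these conditions unmet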
Env fusion inh: blocks HIV Env-driven cell-cell fusion; HeLa-JRFL Env/CEM21 cell fusion, luciferase; inhibition, % at 12.3 µM; hit rate 1.1% among 360,000;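 active = mean replicate inhibition score of at least 50 and every replicate individually at or above 50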;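 also: 0% = plate neutral controls and 100% = maraviroc near 300 nM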
Active calls of the source: *; ! = a repeat was not active; [ ] = another dose, or the depositor's remark.

How did O=C(C[C@@H]1CC[C@H]2[C@@H](COC[C@H](O)CN2C(=O)Nc2cccc(Cl)c2)O1)NCC1CCCCC1 do in these assays?
PGC1a acetyl inh: 4; FN deposit inh: 5; DENV2 CPE rescue: -9; PglD DTNB: -3; rRNA inh HTS: -56

Results for C/C=C/c1ccc([C@@H]2[C@@H](CN(C)C(=O)CN(C)C)N(C(C)=O)[C@H]2CO)cc1 ?
PGC1a acetyl inh: 12; DENV2 CPE rescue: 6; PglD DTNB: 2; rRNA inh HTS: 4

Results for C[C@@H](NC(=O)C[C@H]1C[C@@H]2c3cc(NS(=O)(=O)c4ccc(F)cc4)ccc3O[C@@H]2[C@H](CO)O1)c1ccccc1 ?
PGC1a acetyl inh: -3; FN deposit inh: -7; DENV2 CPE rescue: -1; PglD DTNB: 0; rRNA inh HTS: -5; Env fusion inh: 86*[16.7 µM]

How did CCCN1[C@@H]2Cn3c(ccc(-c4cccnc4)c3=O)[C@H]1[C@@H](C(=O)NCCc1cn(C)cn1)[C@@H]2CO do in these assays?
DENV2 CPE rescue: -1; PglD DTNB: 8; rRNA inh HTS: 2; Env fusion inh: -15[16.7 µM]

How did Clc1ccccc1N1CCN(Cc2ccc(Br)o2)CC1 do in these assays?
FN deposit inh: -15; DENV2 CPE rescue: inconclusive; rRNA inh HTS: -35*; Env fusion inh: 4

What do the screens show for `Cc1noc(C)c1S(=O)(=O)N(C)C[C@H]1OCCCC[C@H](C)Oc2ccc(NC(=O)Nc3ccc(C(F)(F)F)cc3)cc2C(=O)N([C@H](C)CO)C[C@@H]1C`?
PGC1a acetyl inh: 8; DENV2 CPE rescue: 0; PglD DTNB: 3; rRNA inh HTS: -1; Env fusion inh: 47[16.7 µM]

How did C[C@H](CO)N1C[C@H](C)[C@@H](CN(C)S(=O)(=O)c2ccc(Cl)cc2)OCCCC[C@H](C)Oc2ccc(NC(=O)Nc3ccc(C(F)(F)F)cc3)cc2C1=O do in these assays?
PGC1a acetyl inh: -9; FN deposit inh: -11; DENV2 CPE rescue: 36*; PglD DTNB: -3; rRNA inh HTS: 3; Env fusion inh: 9[16.7 µM]

What do the screens show for `O=C1NC[C@@H](CCCCN2C[C@H](Cc3ccc(O)cc3)N(Cc3ccccc3)C(=O)C2=O)N(CCc2ccc(O)cc2)C1=O`?
FN deposit inh: -13; DENV2 CPE rescue: -9; rRNA inh HTS: -2; Env fusion inh: 57*

What do the screens show for `O=C1NC[C@H](CCCCN2C[C@H](Cc3ccc(O)cc3)N(Cc3ccccc3)C(=O)C2=O)N(CCc2ccc(O)cc2)C1=O`?
FN deposit inh: -1; DENV2 CPE rescue: -5; rRNA inh HTS: -3; Env fusion inh: 0

How did COc1ccc(NC(=O)N(C)C[C@@H]2OCCCC[C@@H](C)Oc3ccc(NC(=O)Cc4ccccc4)cc3C(=O)N([C@@H](C)CO)C[C@H]2C)cc1 do in these assays?
PGC1a acetyl inh: 4; DENV2 CPE rescue: 3; PglD DTNB: 0; rRNA inh HTS: -1; Env fusion inh: -13[16.7 µM]

What do the screens show for `COc1cccc(S(=O)(=O)N[C@@H]2CC[C@H](CC(=O)NCc3ccncc3)O[C@@H]2CO)c1`?
PGC1a acetyl inh: -4; FN deposit inh: 10; DENV2 CPE rescue: 1; PglD DTNB: 0; rRNA inh HTS: -2; Env fusion inh: 56*[16.7 µM]

What do the screens show for `CC(C(=O)NC(C)(C)C)n1c(C(c2ccccc2)c2ccccc2)nc2ccccc21` (stereo not given)?
FN deposit inh: -4; DENV2 CPE rescue: -13; rRNA inh HTS: -12; Env fusion inh: 87*

How did CCN(CC(=O)Nc1cc(Cl)ccc1C)C(=O)C1CCN(c2ncnc3sc(C)c(C)c23)CC1 do in these assays?
PGC1a acetyl inh: 1; FN deposit inh: -2; DENV2 CPE rescue: 6; PglD DTNB: -2; rRNA inh HTS: -3; Env fusion inh: 61*

Results for Cc1ccc(S(=O)(=O)N2CCCC2)cc1C(=O)O ?
PGC1a acetyl inh: 59*; FN deposit inh: -2; PglD DTNB: 12; Env fusion inh: -38

Results for C[C@@H]1CN([C@@H](C)CO)C(=O)c2cc(C#C[C@@H](C)O)cnc2O[C@H]1CN(C)Cc1ccc(-c2ccccc2)cc1 ?
PGC1a acetyl inh: 4; FN deposit inh: 8; DENV2 CPE rescue: -2; PglD DTNB: 1; rRNA inh HTS: 0; Env fusion inh: 13[16.7 µM]

Results for CC(C)Oc1ccccc1OC1(C)CCN(Cc2ccc(OC(F)(F)F)cc2)C1 (stereo not given) ?
FN deposit inh: -11; DENV2 CPE rescue: 42*; PglD DTNB: 3; rRNA inh HTS: 8; Env fusion inh: 40

What do the screens show for `O=C(NCc1ccccn1)C1CCN(C(=O)c2cc3sccc3n2Cc2ccc(F)cc2)CC1`?
PGC1a acetyl inh: -11; FN deposit inh: 1; DENV2 CPE rescue: -14; PglD DTNB: -4; rRNA inh HTS: -15; Env fusion inh: 3

Results for O=S(=O)(NN=Cc1ccc(O)cc1O)c1cc(Cl)c(Cl)cc1Cl ?
PGC1a acetyl inh: -4; FN deposit inh: -12; DENV2 CPE rescue: 16; PglD DTNB: -6; rRNA inh HTS: -15*; Env fusion inh: -4

How did Cc1c(C#N)c(O)n(CCO)c(=O)c1N=Nc1ccc(S(N)(=O)=O)cc1 do in these assays?
FN deposit inh: -6; DENV2 CPE rescue: 45*; PglD DTNB: 1; rRNA inh HTS: 8; Env fusion inh: -7
